ChEMBL document CHEMBL1138007, “Examining the correlations between GSK-3 inhibitory properties and anti-convulsant efficacy of valproate and valproate-related compounds” (Bioorg Med Chem Lett, 2004)
Calls of active or inactive are those of the source. The rule behind the calls is not given here.

Tested on: not listed separately
Assay: Anti-convulsant activity in experimental animal model; +++ = more effective
Type: functional
Details: not given

| Structure (SMILES) | Activity |
| --- | --- |
| C=CCC(CCC)C(=O)O (stereo not given) | Active |
| CCCC(CCC)C(N)=O | Active |
| CCCC(C)(CCC)C(=O)O | Active |
| CCCC(CCC)C(=O)NO | Active |

Tested on: not listed separately
Assay: Inhibitory activity (0.5 mM) against Glycogen synthase kinase-3 beta, expressed as percent control
Set-up: scale not given: the % may be the effect or the level left
Details: not given
How it was run: (§1)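 Recombinant GSK-3α or β, preincubated with compound (0-4 mM), then given phospho-glycogen synthase peptide-2 substrate and [γ-³²P]-ATP plus unlabelled ATP. Buffer: 20 mM MOPS, 0.25 mM Mg acetate, 5 mM MgCl₂, 5 mM β-glycerophosphate, 1 mM EGTA, 0.25 mM Na₃VO₄, 0.25 mM DTT. Reaction ran 30 min at 30 °C, then was spotted on phosphocellulose, acid-washed and scintillation-counted. Background-subtracted counts were normalized to uninhibited activity.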

| Structure (SMILES) | Control [%] |
| --- | --- |
| CCC(CC)C(=O)O | 56.1 |

Tested on: not listed separately
Assay: Inhibitory activity (20 mM) against Glycogen synthase kinase-3 beta, expressed as percent control
Set-up: scale not given: the % may be the effect or the level left
Details: not given

| Structure (SMILES) | Control [%] |
| --- | --- |
| O=C1NC(=O)C(c2ccccc2[N+](=O)[O-])=C1Nc1ccc(O)c(Cl)c1 | 4.6 |
| [Cl-].[Li+] | 19.5 |

Tested on: not listed separately
Assay: Inhibitory activity (4 mM) against Glycogen synthase kinase-3 beta, expressed as percent control
Set-up: scale not given: the % may be the effect or the level left
Details: in the assay text read “(0.5 mM)” for “(4 mM)”
How it was run: as §1

| Structure (SMILES) | Control [%] |
| --- | --- |
| CCC(CC)C(=O)O | 56.1 |

Target: Glycogen synthase kinase-3 alpha (Homo sapiens) (UniProt P49840)
Assay: Inhibitory activity (4 mM) against Glycogen synthase kinase-3 alpha, expressed as percent control
Set-up: scale not given: the % may be the effect or the level left
Details: not given
How it was run: as §1

Glycogen synthase kinase-3 alpha (Homo sapiens), sequence (P49840 2-483 limits assumed): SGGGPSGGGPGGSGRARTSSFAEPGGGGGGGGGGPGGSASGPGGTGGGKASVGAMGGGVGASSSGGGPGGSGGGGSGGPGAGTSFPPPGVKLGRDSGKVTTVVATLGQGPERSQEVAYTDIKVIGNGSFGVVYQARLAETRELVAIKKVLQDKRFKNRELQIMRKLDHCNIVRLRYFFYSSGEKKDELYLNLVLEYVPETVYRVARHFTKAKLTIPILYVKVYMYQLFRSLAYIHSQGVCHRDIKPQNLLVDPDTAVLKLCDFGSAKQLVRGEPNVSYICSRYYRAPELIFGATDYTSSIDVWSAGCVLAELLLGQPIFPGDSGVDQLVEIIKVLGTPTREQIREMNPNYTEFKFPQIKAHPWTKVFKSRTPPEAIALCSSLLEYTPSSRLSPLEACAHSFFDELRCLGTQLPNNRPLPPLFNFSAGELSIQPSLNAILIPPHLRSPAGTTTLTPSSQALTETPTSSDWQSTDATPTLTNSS

| Structure (SMILES) | Control [%] |
| --- | --- |
| CCC(CC)C(=O)O | 0.5 |

Tested on: not listed separately
Assay: Anti-convulsant activity in experimental animal model; ++ = relative to valproate
Type: functional
Details: not given

| Structure (SMILES) | Activity |
| --- | --- |
| CC/C=C(\CCC)C(=O)O | Active |
| CCCC(CCC)C(=O)O | Active |

Tested on: not listed separately
Assay: Inhibitory activity against Glycogen synthase kinase-3 beta, expressed as percent control
Set-up: concentration or dose not given beside the values
Details: not given
How it was run: as §1

| Structure (SMILES) | Control [%] |
| --- | --- |
| CC/C=C(\CCC)C(=O)OC | 33.3 |
| C=CCC(CCC)C(=O)O (stereo not given) | 57.7 |
| CCCC(CCC)C(N)=O | 83.9 |
| CC/C=C(\CCC)C(=O)O | 91.3 |
| C=CCC(CCC)C(=O)OC (stereo not given) | 123 |
| CCCC(CCC)C(=O)O | 35.5 |
| CCCC(C)(CCC)C(=O)OC | 122 |
| C=CCC(CCC)C(=O)OC(C)C (stereo not given) | 110 |
| CCCC(C)(CCC)C(=O)O | 24.8 |
| CCCC(CCC)C(=O)OC | 81.8 |
| CCCC(CCC)C(=O)NO | 49.1 |

Target: Glycogen synthase kinase-3 alpha (Homo sapiens) (UniProt P49840)
Assay: Inhibitory activity (0.5 mM) against Glycogen synthase kinase-3 alpha, expressed as percent control
Set-up: scale not given: the % may be the effect or the level left
Details: not given
How it was run: as §1

| Structure (SMILES) | Control [%] |
| --- | --- |
| CCC(CC)C(=O)O | 88.3 |

Tested on: not listed separately
Assay: Anti-convulsant activity in experimental animal model; + = less effective
Type: functional
Details: not given

| Structure (SMILES) | Activity |
| --- | --- |
| CCC(CC)C(=O)O | Weak activity |

Target: Glycogen synthase kinase-3 alpha (Homo sapiens) (UniProt P49840)
Assay: Inhibitory activity against Glycogen synthase kinase-3 alpha, expressed as percent control
Set-up: concentration or dose not given beside the values
Details: not given
How it was run: as §1

| Structure (SMILES) | Control [%] |
| --- | --- |
| CC/C=C(\CCC)C(=O)OC | 61.3 |
| C=CCC(CCC)C(=O)O (stereo not given) | 99.2 |
| CCCC(CCC)C(N)=O | 96.6 |
| CC/C=C(\CCC)C(=O)O | 100 |
| C=CCC(CCC)C(=O)OC (stereo not given) | 99.9 |
| CCCC(CCC)C(=O)O | 80.4 |
| CCCC(C)(CCC)C(=O)OC | 99.7 |
| C=CCC(CCC)C(=O)OC(C)C (stereo not given) | 87.9 |
| CCCC(C)(CCC)C(=O)O | 67.4 |
| CCCC(CCC)C(=O)OC | 104 |
| CCCC(CCC)C(=O)NO | 54.2 |
